Test results published in ChEMBL document CHEMBL1153919, “Pyrano[2,3-e]isoindol-2-ones, new angelicin heteroanalogues” (Bioorg Med Chem Lett, 2009).

System: not listed separately
Assay: Phototoxicity against human NCTC-2544 cells exposed to irradiation with 3.75 J/cm'2 UVA light prior to 72 hrs drug exposure by MTT assay
Type: cell-based
Conditions: NCTC-2544, light or radiation study
Summary of the method: (§1)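 Phototoxicity panel: NCTC-2544 keratinocytes, LoVo adenocarcinoma, K562 and Jurkat leukemia cells. Cells with compound received UVA at 2.5 or 3.75 J/cm2. Cell growth was measured by MTT after 72 h of exposure. IC50 is the concentration inhibiting growth by 50%.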

Compound	IC50 [µM]
CCOC(=O)c1c2c(c(C)n1Cc1ccc(OC)cc1)-c1oc(=O)c(C(=O)OC)cc1CC2	> 20
Cn1cc2c(c1)-c1oc(=O)c(C(=O)O)cc1CC2	> 20
CCOC(=O)c1cc2c(oc1=O)-c1c(cn(Cc3ccccc3)c1C)CC2	> 20

System: Jurkat
Assay: Cytotoxicity against human Jurkat cells after 72 hrs by MTT assay
Type: functional, cell-based
Conditions: not given

Compound	IC50 [µM]
COc1c2occc2cc2ccc(=O)oc12 [METHOXSALEN]	> 20
O=c1ccc2ccc3occc3c2o1 [ANGELICIN]	> 20
CCOC(=O)c1c2c(c(C)n1Cc1ccc(OC)cc1)-c1oc(=O)c(C(=O)OC)cc1CC2	> 20
Cn1cc2c(c1)-c1oc(=O)c(C(=O)O)cc1CC2	> 20
CCOC(=O)c1cc2c(oc1=O)-c1c(cn(Cc3ccccc3)c1C)CC2	> 20

System: not listed separately
Assay: Phototoxicity against human NCTC-2544 cells exposed to irradiation with 2.5 J/cm'2 UVA light prior to 72 hrs drug exposure by MTT assay
Type: cell-based
Conditions: NCTC-2544, light or radiation study
Summary of the method: as §1

Compound	IC50 [µM]
COc1c2occc2cc2ccc(=O)oc12 [METHOXSALEN]	5.5
O=c1ccc2ccc3occc3c2o1 [ANGELICIN]	4.2
CCOC(=O)c1c2c(c(C)n1Cc1ccc(OC)cc1)-c1oc(=O)c(C(=O)OC)cc1CC2	> 20
Cn1cc2c(c1)-c1oc(=O)c(C(=O)O)cc1CC2	> 20
CCOC(=O)c1cc2c(oc1=O)-c1c(cn(Cc3ccccc3)c1C)CC2	> 20

System: not listed separately
Assay: Cytotoxicity against human NCTC-2544 cells after 72 hrs by MTT assay
Type: cell-based
Conditions: NCTC-2544, 72 h

Compound	IC50 [µM]
COc1c2occc2cc2ccc(=O)oc12 [METHOXSALEN]	> 20
O=c1ccc2ccc3occc3c2o1 [ANGELICIN]	> 20
CCOC(=O)c1c2c(c(C)n1Cc1ccc(OC)cc1)-c1oc(=O)c(C(=O)OC)cc1CC2	> 20
Cn1cc2c(c1)-c1oc(=O)c(C(=O)O)cc1CC2	> 20
CCOC(=O)c1cc2c(oc1=O)-c1c(cn(Cc3ccccc3)c1C)CC2	> 20

System: K562
Assay: Cytotoxicity against human K562 cells after 72 hrs by MTT assay
Type: functional, cell-based
Conditions: K562, 72 h

Compound	IC50 [µM]
COc1c2occc2cc2ccc(=O)oc12 [METHOXSALEN]	> 20
O=c1ccc2ccc3occc3c2o1 [ANGELICIN]	> 20
CCOC(=O)c1c2c(c(C)n1Cc1ccc(OC)cc1)-c1oc(=O)c(C(=O)OC)cc1CC2	> 20
Cn1cc2c(c1)-c1oc(=O)c(C(=O)O)cc1CC2	> 20
CCOC(=O)c1cc2c(oc1=O)-c1c(cn(Cc3ccccc3)c1C)CC2	> 20

System: Jurkat
Assay: Phototoxicity against human Jurkat cells exposed to irradiation with 2.5 J/cm'2 UVA light prior to 72 hrs drug exposure by MTT assay
Type: functional, cell-based
Conditions: light or radiation study
Summary of the method: as §1

Compound	IC50 [µM]
CCOC(=O)c1c2c(c(C)n1Cc1ccc(OC)cc1)-c1oc(=O)c(C(=O)OC)cc1CC2	> 20
Cn1cc2c(c1)-c1oc(=O)c(C(=O)O)cc1CC2	> 20
CCOC(=O)c1cc2c(oc1=O)-c1c(cn(Cc3ccccc3)c1C)CC2	> 20

System: LoVo
Assay: Cytotoxicity against human LoVo cells after 72 hrs by MTT assay
Type: functional, cell-based
Conditions: not given

Compound	IC50 [µM]
COc1c2occc2cc2ccc(=O)oc12 [METHOXSALEN]	> 20
O=c1ccc2ccc3occc3c2o1 [ANGELICIN]	> 20
CCOC(=O)c1c2c(c(C)n1Cc1ccc(OC)cc1)-c1oc(=O)c(C(=O)OC)cc1CC2	> 20
Cn1cc2c(c1)-c1oc(=O)c(C(=O)O)cc1CC2	> 20
CCOC(=O)c1cc2c(oc1=O)-c1c(cn(Cc3ccccc3)c1C)CC2	> 20

System: K562
Assay: Phototoxicity against human K562 cells exposed to irradiation with 2.5 J/cm'2 UVA light prior to 72 hrs drug exposure by MTT assay
Type: functional, cell-based
Conditions: K562, light or radiation study
Summary of the method: as §1

Compound	IC50 [µM]
CCOC(=O)c1c2c(c(C)n1Cc1ccc(OC)cc1)-c1oc(=O)c(C(=O)OC)cc1CC2	> 20
Cn1cc2c(c1)-c1oc(=O)c(C(=O)O)cc1CC2	> 20
CCOC(=O)c1cc2c(oc1=O)-c1c(cn(Cc3ccccc3)c1C)CC2	> 20

System: LoVo
Assay: Phototoxicity against human LoVo cells exposed to irradiation with 3.75 J/cm'2 UVA light prior to 72 hrs drug exposure by MTT assay
Type: functional, cell-based
Conditions: light or radiation study
Summary of the method: as §1

Compound	IC50 [µM]
CCOC(=O)c1c2c(c(C)n1Cc1ccc(OC)cc1)-c1oc(=O)c(C(=O)OC)cc1CC2	> 20
Cn1cc2c(c1)-c1oc(=O)c(C(=O)O)cc1CC2	> 20
CCOC(=O)c1cc2c(oc1=O)-c1c(cn(Cc3ccccc3)c1C)CC2	> 20

System: Jurkat
Assay: Phototoxicity against human Jurkat cells exposed to irradiation with 3.75 J/cm'2 UVA light prior to 72 hrs drug exposure by MTT assay
Type: functional, cell-based
Conditions: light or radiation study
Summary of the method: as §1

Compound	IC50 [µM]
CCOC(=O)c1c2c(c(C)n1Cc1ccc(OC)cc1)-c1oc(=O)c(C(=O)OC)cc1CC2	11.8
Cn1cc2c(c1)-c1oc(=O)c(C(=O)O)cc1CC2	> 20
CCOC(=O)c1cc2c(oc1=O)-c1c(cn(Cc3ccccc3)c1C)CC2	> 20

System: LoVo
Assay: Phototoxicity against human LoVo cells exposed to irradiation with 2.5 J/cm'2 UVA light prior to 72 hrs drug exposure by MTT assay
Type: functional, cell-based
Conditions: light or radiation study
Summary of the method: as §1

Compound	IC50 [µM]
CCOC(=O)c1c2c(c(C)n1Cc1ccc(OC)cc1)-c1oc(=O)c(C(=O)OC)cc1CC2	> 20
Cn1cc2c(c1)-c1oc(=O)c(C(=O)O)cc1CC2	> 20
CCOC(=O)c1cc2c(oc1=O)-c1c(cn(Cc3ccccc3)c1C)CC2	> 20

System: K562
Assay: Phototoxicity against human K562 cells exposed to irradiation with 3.75 J/cm'2 UVA light prior to 72 hrs drug exposure by MTT assay
Type: functional, cell-based
Conditions: K562, light or radiation study
Summary of the method: as §1

Compound	IC50 [µM]
CCOC(=O)c1c2c(c(C)n1Cc1ccc(OC)cc1)-c1oc(=O)c(C(=O)OC)cc1CC2	12.6
Cn1cc2c(c1)-c1oc(=O)c(C(=O)O)cc1CC2	> 20
CCOC(=O)c1cc2c(oc1=O)-c1c(cn(Cc3ccccc3)c1C)CC2	> 20
